Data from ChEMBL document CHEMBL1149289, “Synthesis and antibacterial activity of new poly-S-lysine-porphyrin conjugates” (J Med Chem, 2004).

Experiments:
[1] = system: Escherichia coli; assay: Drug uptake per mg of protein in Escherichia coli O4 at 0.5 uM after 10 mins; format: ADME, organism-based; details: in vivo
Outline: (§1)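 Bacterial suspensions (10^8 to 10^9 cells/mL in PBS) were incubated with porphyrin for 10 min in the dark at room temperature, then centrifuged. The pellet was digested in 2% aqueous SDS. Porphyrin was quantified by spectrofluorimetry and cell protein by modified Lowry assay (BSA standard). Uptake is given as nmol per mg cell protein.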

[2] = system: Staphylococcus aureus; assay: Logarithmic survival of Staphylococcus aureus ATCC 25923 at 0.1 uM after 10 mins and irradiated with white light at the fluence rate of 50 mW/cm2 for 1 min relative to control; format: functional; details: ATCC 25923, light or radiation study
Outline: (§2)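 S. aureus ATCC 25923 or MRSA 110 (PBS-washed, 10^8 to 10^9 cells/mL) were incubated with 0.1 μM photosensitizer for 10 min in the dark at room temperature. They were then irradiated with white light at 50 mW/cm² for varying times up to 30 min. Survival was read as cfu on BHA and divided by cfu of controls without photosensitizer.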

[3] = system: Staphylococcus aureus; assay: Logarithmic survival of Staphylococcus aureus ATCC 25923 at 0.1 uM after 10 mins and irradiated with white light at the fluence rate of 50 mW/cm2 for 5 mins relative to control; format: functional; details: ATCC 25923, light or radiation study; outline: as §2
[4] = system: Staphylococcus aureus; assay: Logarithmic survival of methicillin-resistant Staphylococcus aureus 110 at 0.1 uM after 10 mins and irradiated with white light at the fluence rate of 50 mW/cm2 for 2.5 mins relative to control; format: functional; details: light or radiation study; outline: as §2
[5] = system: Escherichia coli; assay: Logarithmic survival of Escherichia coli O4 at 2.5 uM after 10 mins and irradiated with white light at the fluence rate of 50 mW/cm2 for 30 mins relative to control; format: functional; details: O4, light or radiation study
Outline: (§3)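 Strains grown aerobically at 37 °C on brain heart agar; stationary-phase cells washed twice in PBS and adjusted to OD650 ca. 0.7 (10^8 to 10^9 cells/mL). Cells incubated with photosensitizer at various concentrations for 10 min in the dark at room temperature, then irradiated with white light at 50 mW/cm² for 30 min. Survivors counted as cfu on BHA after 16–20 h at 37 °C, expressed relative to no-photosensitizer controls. Dark controls were run without irradiation.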

[6] = Photostability after irradiation with white light at the fluence rate of 50 mW/cm2 for 1 min; format: ADME; details: read-out: Stability
[7] = system: Staphylococcus aureus; assay: Drug uptake per mg of protein in Staphylococcus aureus ATCC 25923 at 10 uM after 10 mins; format: ADME, organism-based; details: in vivo; outline: as §1
[8] = system: Staphylococcus aureus; assay: Antibacterial activity against Staphylococcus aureus ATCC 25923 measured as 4 log decrease in survival; format: functional; outline: as §3
[9] = system: Staphylococcus aureus; assay: Logarithmic survival of methicillin-resistant Staphylococcus aureus 110 at 0.1 uM after 10 mins and irradiated with white light at the fluence rate of 50 mW/cm2 for 15 mins relative to control; format: functional; details: light or radiation study; outline: as §2
[10] = system: Escherichia coli; assay: Logarithmic survival of Escherichia coli O4 at 5 uM after 10 mins and irradiated with white light at the fluence rate of 50 mW/cm2 for 30 mins relative to control; format: functional; details: O4, light or radiation study; outline: as §3
[11] = system: Staphylococcus aureus; assay: Logarithmic survival of Staphylococcus aureus ATCC 25923 at 5 uM after 10 mins and irradiated with white light at the fluence rate of 50 mW/cm2 for 30 mins relative to control; format: functional; details: ATCC 25923, light or radiation study; outline: as §3
[12] = system: Escherichia coli; assay: Antibacterial activity against Escherichia coli O4 measured as 4 log decrease in survival; format: functional; outline: as §3
[13] = system: Staphylococcus aureus; assay: Logarithmic survival of Staphylococcus aureus ATCC 25923 at 10 uM after 10 mins and irradiated with white light at the fluence rate of 50 mW/cm2 for 30 mins relative to control; format: functional; details: ATCC 25923, light or radiation study; outline: as §3
[14] = Photostability after irradiation with white light at the fluence rate of 50 mW/cm2 for 20 mins; format: ADME; details: read-out: Stability
[15] = Photostability after irradiation with white light at the fluence rate of 50 mW/cm2 for 10 mins; format: ADME; details: read-out: Stability
[16] = system: Escherichia coli; assay: Drug uptake per mg of protein in Escherichia coli O4 at 2.5 uM after 10 mins; format: ADME, organism-based; details: in vivo; outline: as §1
[17] = system: Staphylococcus aureus; assay: Logarithmic survival of methicillin-resistant Staphylococcus aureus 110 at 0.1 uM after 10 mins and irradiated with white light at the fluence rate of 50 mW/cm2 for 1 min relative to control; format: functional; details: light or radiation study; outline: as §2
[18] = system: Staphylococcus aureus; assay: Logarithmic survival of Staphylococcus aureus ATCC 25923 at 0.01 uM after 10 mins and irradiated with white light at the fluence rate of 50 mW/cm2 for 30 mins relative to control; format: functional; details: ATCC 25923, light or radiation study; outline: as §3
[19] = system: Staphylococcus aureus; assay: Logarithmic survival of methicillin-resistant Staphylococcus aureus 110 at 10 uM after 10 mins and irradiated with white light at the fluence rate of 50 mW/cm2 for 30 mins relative to control; format: functional; details: light or radiation study
Outline: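 MRSA 110 grown aerobically at 37 °C on BHA. Stationary-phase cells were taken into BHI, washed twice in PBS and diluted to OD650 ~0.7 (10^8 to 10^9 cells/mL). Suspensions were held with photosensitizer for 10 min in the dark at room temperature, then given white light for 30 min. Cells were serially diluted, plated on BHA and counted after 16–20 h at 37 °C. Survival = cfu ÷ cfu of photosensitizer-free controls.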

[20] = system: Staphylococcus aureus; assay: Logarithmic survival of methicillin-resistant Staphylococcus aureus 110 at 0.1 uM after 10 mins and irradiated with white light at the fluence rate of 50 mW/cm2 for 30 mins relative to control; format: functional; details: light or radiation study; outline: as §2
[21] = Photostability after irradiation with white light at the fluence rate of 50 mW/cm2 for 5 mins; format: ADME; details: read-out: Stability
[22] = Photostability after irradiation with white light at the fluence rate of 50 mW/cm2 for 3 mins; format: ADME; details: read-out: Stability
[23] = system: Staphylococcus aureus; assay: Drug uptake per mg of protein in methicillin-resistant Staphylococcus aureus 110 at 2.5 uM after 10 mins; format: ADME, organism-based; details: in vivo; outline: as §1
[24] = system: Staphylococcus aureus; assay: Drug uptake per mg of protein in Staphylococcus aureus ATCC 25923 at 5 uM after 10 mins; format: ADME, organism-based; details: in vivo; outline: as §1
[25] = system: Staphylococcus aureus; assay: Drug uptake per mg of protein in Staphylococcus aureus ATCC 25923 at 0.5 uM after 10 mins; format: ADME, organism-based; details: in vivo; outline: as §1
[26] = system: Staphylococcus aureus; assay: Logarithmic survival of Staphylococcus aureus ATCC 25923 at 0.1 uM after 10 mins and irradiated with white light at the fluence rate of 50 mW/cm2 for 30 mins relative to control; format: functional; details: ATCC 25923, light or radiation study; outline: as §2
[27] = system: Escherichia coli; assay: Drug uptake per mg of protein in Escherichia coli O4 at 1 uM after 10 mins; format: ADME, organism-based; details: in vivo; outline: as §1
[28] = system: Staphylococcus aureus; assay: Logarithmic survival of methicillin-resistant Staphylococcus aureus 110 at 0.01 uM after 10 mins and irradiated with white light at the fluence rate of 50 mW/cm2 for 30 mins relative to control; format: functional; details: light or radiation study; outline: as §3
[29] = system: Staphylococcus aureus; assay: Logarithmic survival of Staphylococcus aureus ATCC 25923 at 0.5 uM after 10 mins and irradiated with white light at the fluence rate of 50 mW/cm2 for 30 mins relative to control; format: functional; details: ATCC 25923, light or radiation study; outline: as §3
[30] = system: Staphylococcus aureus; assay: Logarithmic survival of Staphylococcus aureus ATCC 25923 at 0.1 uM after 10 mins and irradiated with white light at the fluence rate of 50 mW/cm2 for 10 mins relative to control; format: functional; details: ATCC 25923, light or radiation study; outline: as §2
[31] = system: Escherichia coli; assay: Logarithmic survival of Escherichia coli O4 at 1 uM after 10 mins and irradiated with white light at the fluence rate of 50 mW/cm2 for 30 mins relative to control; format: functional; details: O4, light or radiation study; outline: as §3
[32] = system: Staphylococcus aureus; assay: Logarithmic survival of Staphylococcus aureus ATCC 25923 at 1 uM after 10 mins and irradiated with white light at the fluence rate of 50 mW/cm2 for 30 mins relative to control; format: functional; details: ATCC 25923, light or radiation study; outline: as §3
[33] = system: Staphylococcus aureus; assay: Drug uptake per mg of protein in methicillin-resistant Staphylococcus aureus 110 at 1 uM after 10 mins; format: ADME, organism-based; details: in vivo; outline: as §1

## C[n+]1ccc(-c2c3nc(c(-c4cc[n+](C)cc4)c4ccc([nH]4)c(-c4cc[n+](C)cc4)c4nc(c(-c5ccc(C(=O)O)cc5)c5ccc2[nH]5)C=C4)C=C3)cc1.[I-].[I-].[I-]
[1]
  Drug uptake: 1.29 nmol/mg
[2]
  survival at 0.1 µM: 0.67
[3]
  survival at 0.1 µM: -0.28
[4]
  survival at 0.1 µM: 1.84
[5]
  survival at 2.5 µM: -0.46
[6]
  remaining at 1 min: 93%
[7]
  Drug uptake: 17 nmol/mg
[8]
  Activity: 2.5 µM
[9]
  survival at 0.1 µM: 1.82
[10]
  survival at 5 µM: -2.57
[11]
  survival at 5 µM: -3.06%
[12]
  Activity: 5 µM
[13]
  survival at 10 µM: -4.36%
[14]
  remaining at 20 min: 72%
[15]
  remaining at 10 min: 77%
[16]
  Drug uptake: 3.47 nmol/mg
[17]
  survival at 0.1 µM: 1.96
[18]
  survival at 0.01 µM: 2
[19]
  survival at 10 µM: -2.7
[20]
  survival at 0.1 µM: 1.69%
[21]
  remaining at 5 min: 83%
[22]
  remaining at 0.05 h: 86%
[23]
  Drug uptake: 7.69 nmol/mg
[24]
  Drug uptake: 9.97 nmol/mg
[25]
  Drug uptake: 1.88 nmol/mg
[26]
  survival at 0.1 µM: 1.87
[27]
  Drug uptake: 2.47 nmol/mg
[28]
  log survival at 0.01 µM: 2 log10 %
[29]
  survival at 0.5 µM: -0.42
[30]
  survival at 0.1 µM: -0.42
[31]
  survival at 1 µM: 0.68
[32]
  survival at 1 µM: -1.32%
[33]
  Drug uptake: 5.43 nmol/mg

## O=C(O)c1ccc(-c2c3nc(c(-c4ccncc4)c4ccc([nH]4)c(-c4ccncc4)c4nc(c(-c5ccncc5)c5ccc2[nH]5)C=C4)C=C3)cc1 [PORPHIRIN]
[1]
  Drug uptake: 4.16 nmol/mg
[2]
  survival at 0.1 µM: 1.49
[3]
  survival at 0.1 µM: -0.85
[4]
  survival at 0.1 µM: 1.8
[5]
  survival at 2.5 µM: 1.65
[6]
  remaining at 1 min: 99%
[7]
  Drug uptake: 187 nmol/mg
[8]
  Activity: 0.25 µM
[9]
  survival at 0.1 µM: 0.26
[10]
  survival at 5 µM: 1.6
[11]
  survival at 5 µM: -3.73%
[12]
  Activity: 10 µM
[13]
  survival at 10 µM: -4.06%
[14]
  remaining at 20 min: 90%
[15]
  remaining at 10 min: 94%
[16]
  Drug uptake: 35.3 nmol/mg
[17]
  survival at 0.1 µM: 1.83
[18]
  survival at 0.01 µM: 2
[19]
  survival at 10 µM: -3.35
[20]
  survival at 0.1 µM: 0.46%
[21]
  remaining at 5 min: 96%
[22]
  remaining at 0.05 h: 97%
[23]
  Drug uptake: 47 nmol/mg
[24]
  Drug uptake: 81.4 nmol/mg
[25]
  Drug uptake: 3.15 nmol/mg
[26]
  survival at 0.1 µM: -1.7
[27]
  Drug uptake: 7.65 nmol/mg
[28]
  log survival at 0.01 µM: 2 log10 %
[29]
  survival at 0.5 µM: -2.39
[30]
  survival at 0.1 µM: -2.07
[31]
  survival at 1 µM: 1.72
[32]
  survival at 1 µM: -2.7%
[33]
  Drug uptake: 15 nmol/mg
